# According to ChEMBL document CHEMBL2346505, “Pyranoflavones: a group of small-molecule probes for exploring the active site cavities of cytochrome P450 enzymes 1A1, 1A2, and 1B1” (J Med Chem, 2013):
# Legend:
# Type in all cases: ADME
# [1] = molecular target: T1, Cytochrome P450 2B1 (Rattus norvegicus, UniProt P00176); experiment: Inhibition of CYP2B1 (unknown origin)-mediated depentylation of resorufin pentyl ether after 5 mins by spectrofluorimetric analysis
# T1 sequence (P00176 whole entry): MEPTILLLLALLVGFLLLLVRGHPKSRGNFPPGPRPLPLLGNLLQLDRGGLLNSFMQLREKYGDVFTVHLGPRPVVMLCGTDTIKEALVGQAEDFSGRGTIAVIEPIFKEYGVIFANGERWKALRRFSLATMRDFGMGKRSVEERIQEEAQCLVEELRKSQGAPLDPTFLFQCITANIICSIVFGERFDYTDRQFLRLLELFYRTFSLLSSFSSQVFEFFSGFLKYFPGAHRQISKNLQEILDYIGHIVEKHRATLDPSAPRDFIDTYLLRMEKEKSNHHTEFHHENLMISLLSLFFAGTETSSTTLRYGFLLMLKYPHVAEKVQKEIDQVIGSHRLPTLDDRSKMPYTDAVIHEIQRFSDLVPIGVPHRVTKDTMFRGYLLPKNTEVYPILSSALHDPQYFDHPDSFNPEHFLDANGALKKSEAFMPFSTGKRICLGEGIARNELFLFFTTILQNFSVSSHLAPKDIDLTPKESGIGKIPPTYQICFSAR
# Outline: (§1)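 Microsomal P450 (final 5 nM) in 0.1 M potassium phosphate pH 7.6 with MgCl2; resorufin ether or coumarin substrate final 5 μM from DMSO stock; inhibitor added in DMSO, DMSO alone for controls. Reaction started with NADPH regenerating system (NADP+, glucose 6-phosphate, G6P dehydrogenase) at 37 °C; product formation followed fluorimetrically as progress curves.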
# [2] = molecular target: T2, Cytochrome P450 2A6 (Homo sapiens, UniProt P11509); experiment: Inhibition of CYP2A6 (unknown origin)-mediated coumarin 7-hydroxylation after 5 mins by spectrofluorimetric analysis; outline: as §1
# T2 sequence (P11509 whole entry): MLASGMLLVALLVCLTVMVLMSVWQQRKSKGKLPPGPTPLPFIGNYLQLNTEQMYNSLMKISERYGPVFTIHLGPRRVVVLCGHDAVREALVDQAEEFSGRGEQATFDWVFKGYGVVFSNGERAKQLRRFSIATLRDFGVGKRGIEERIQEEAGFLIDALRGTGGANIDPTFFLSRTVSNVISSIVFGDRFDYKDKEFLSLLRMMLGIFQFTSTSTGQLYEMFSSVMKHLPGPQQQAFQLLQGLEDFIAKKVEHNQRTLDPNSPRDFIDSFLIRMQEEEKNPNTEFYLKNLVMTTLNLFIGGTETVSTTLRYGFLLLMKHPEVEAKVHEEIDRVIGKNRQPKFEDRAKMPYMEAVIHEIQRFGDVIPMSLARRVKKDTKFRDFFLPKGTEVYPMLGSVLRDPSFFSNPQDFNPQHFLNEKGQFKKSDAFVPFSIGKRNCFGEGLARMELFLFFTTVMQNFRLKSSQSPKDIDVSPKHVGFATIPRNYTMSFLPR
# [3] = molecular target: T3, Cytochrome P450 1B1 (Homo sapiens, UniProt Q16678); experiment: Inhibition of CYP1B1 (unknown origin)-mediated deethylation of resorufin ethyl ether after 5 mins by spectrofluorimetric analysis; outline: as §1
# T3 sequence (Q16678 whole entry): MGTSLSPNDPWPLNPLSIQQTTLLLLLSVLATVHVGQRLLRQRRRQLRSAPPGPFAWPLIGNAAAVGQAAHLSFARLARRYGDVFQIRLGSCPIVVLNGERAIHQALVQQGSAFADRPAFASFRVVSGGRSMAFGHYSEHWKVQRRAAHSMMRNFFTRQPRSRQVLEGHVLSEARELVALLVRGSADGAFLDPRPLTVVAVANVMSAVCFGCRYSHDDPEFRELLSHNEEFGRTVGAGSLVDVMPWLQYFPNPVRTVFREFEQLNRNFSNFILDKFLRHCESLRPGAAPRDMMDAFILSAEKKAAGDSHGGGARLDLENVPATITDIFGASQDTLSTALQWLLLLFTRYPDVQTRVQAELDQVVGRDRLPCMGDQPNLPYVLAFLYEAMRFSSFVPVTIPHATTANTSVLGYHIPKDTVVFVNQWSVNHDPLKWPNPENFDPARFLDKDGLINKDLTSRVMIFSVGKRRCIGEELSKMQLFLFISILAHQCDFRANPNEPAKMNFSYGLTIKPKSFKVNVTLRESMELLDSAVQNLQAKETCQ
# [4] = molecular target: T4, Cytochrome P450 1A2 (Homo sapiens, UniProt P05177); experiment: Inhibition of CYP1A2 (unknown origin)-mediated demethylation of resorufin methyl ether after 5 mins by spectrofluorimetric analysis; outline: as §1
# T4 sequence (P05177 whole entry): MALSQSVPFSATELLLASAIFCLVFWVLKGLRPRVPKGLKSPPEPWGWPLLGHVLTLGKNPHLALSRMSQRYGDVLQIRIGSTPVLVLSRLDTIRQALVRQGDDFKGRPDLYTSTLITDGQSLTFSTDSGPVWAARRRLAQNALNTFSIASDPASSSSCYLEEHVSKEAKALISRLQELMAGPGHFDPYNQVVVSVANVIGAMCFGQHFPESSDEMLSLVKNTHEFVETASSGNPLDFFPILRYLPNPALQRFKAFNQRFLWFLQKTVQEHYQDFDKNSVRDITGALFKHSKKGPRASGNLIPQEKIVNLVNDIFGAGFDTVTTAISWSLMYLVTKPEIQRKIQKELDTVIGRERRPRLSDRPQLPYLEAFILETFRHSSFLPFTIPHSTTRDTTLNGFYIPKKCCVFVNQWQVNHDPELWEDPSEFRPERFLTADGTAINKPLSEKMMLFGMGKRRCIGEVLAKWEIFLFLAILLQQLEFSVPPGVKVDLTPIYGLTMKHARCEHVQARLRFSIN
# [5] = molecular target: T5, Cytochrome P450 1A1 (Homo sapiens, UniProt P04798); experiment: Inhibition of CYP1A1 (unknown origin)-mediated deethylation of resorufin ethyl ether after 5 mins by spectrofluorimetric analysis; outline: as §1
# T5 sequence (P04798 whole entry): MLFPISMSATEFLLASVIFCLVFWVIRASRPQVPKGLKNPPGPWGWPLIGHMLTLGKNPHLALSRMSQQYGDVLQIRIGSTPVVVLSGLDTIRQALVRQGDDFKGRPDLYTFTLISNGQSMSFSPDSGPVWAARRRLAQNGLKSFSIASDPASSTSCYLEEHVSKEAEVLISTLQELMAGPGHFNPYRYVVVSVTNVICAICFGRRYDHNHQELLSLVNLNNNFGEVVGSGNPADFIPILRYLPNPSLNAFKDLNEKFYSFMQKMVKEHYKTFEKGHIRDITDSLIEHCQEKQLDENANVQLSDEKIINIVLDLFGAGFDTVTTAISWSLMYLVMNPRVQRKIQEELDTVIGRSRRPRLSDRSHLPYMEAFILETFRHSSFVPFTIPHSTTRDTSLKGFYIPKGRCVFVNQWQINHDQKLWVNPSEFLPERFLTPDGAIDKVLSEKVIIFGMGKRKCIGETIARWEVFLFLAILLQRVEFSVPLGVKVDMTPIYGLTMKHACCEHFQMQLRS
# [6] = tested on: CYP1A2 / CYP1A1; experiment: Selectivity ratio of IC50 for CYP1A2 (unknown origin) to IC50 for CYP1A1 (unknown origin); conditions: human; read-out: Ratio IC50
# [7] = molecular target: T6, CYP1A1 (Homo sapiens, UniProt P04798); experiment: (§2) Irreversible inhibition of CYP1A1 (unknown origin)-mediated deethylation of resorufin ethyl ether after 5 mins by spectrofluorimetric analysis; conditions: human, probe resorufin ethyl ether
# T6 sequence (P04798 whole entry): T5 sequence (P04798 whole entry)
# [8] = molecular target: T5, Cytochrome P450 1A1; experiment: as §2
# [9] = molecular target: T4, Cytochrome P450 1A2; experiment: (§3) Irreversible inhibition of CYP1A2 (unknown origin)-mediated demethylation of resorufin methyl ether after 5 mins by spectrofluorimetric analysis
# [10] = molecular target: T7, CYP1A2 (Homo sapiens, UniProt P05177); experiment: as §3; conditions: human, probe resorufin methyl ether
# T7 sequence (P05177 whole entry): T4 sequence (P05177 whole entry)
# [11] = molecular target: T4, Cytochrome P450 1A2; experiment: Inhibition of CYP1A2 (unknown origin)-mediated demethylation of resorufin methyl ether at 0.1 uM after 5 mins by spectrofluorimetric analysis
# Outline: (§4)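 Fluorimetric dealkylation of resorufin ether (ethyl for 1A1/1B1, methyl for 1A2) by microsomal P450 (final 5 nM), substrate final 5 μM, in 0.1 M potassium phosphate pH 7.6 with MgCl2 at 37 °C. Reaction started with NADPH regenerating system. Test compound at 0.1 μM in DMSO; activity compared with DMSO-only control.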
# [12] = molecular target: T5, Cytochrome P450 1A1; experiment: Inhibition of CYP1A1 (unknown origin)-mediated deethylation of resorufin ethyl ether at 0.1 uM after 5 mins by spectrofluorimetric analysis; outline: as §4
# [13] = tested on: CYP1B1 over CYP1A1; experiment: Selectivity ratio for CYP1B1 (unknown origin) over CYP1A1 (unknown origin); conditions: human
# Outline: (§5)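 Ratio of IC50 values from fluorimetric dealkylation assays: resorufin ethyl ether deethylation (1A1, 1B1), resorufin methyl ether demethylation (1A2). Microsomal P450 5 nM final, substrate 5 μM final, 0.1 M potassium phosphate pH 7.6 with MgCl2, NADPH-regenerating system, 37 °C. Inhibitor 0.1–100 μM in DMSO. IC50s from progress curves, three independent experiments.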
# [14] = tested on: CYP1B1 over CYP1A2; experiment: Selectivity ratio for CYP1B1 (unknown origin) over CYP1A2 (unknown origin); conditions: human; outline: as §5
# [15] = molecular target: T8, CYP1B1 (Homo sapiens, UniProt Q16678); experiment: Inhibition of CYP1B1 (unknown origin) dealkylation activity at 0.1 uM after 5 mins by spectrofluorimetric analysis relative to control; outline: as §4
# T8 sequence (Q16678 whole entry): T3 sequence (Q16678 whole entry)
SMILES,IC50 [1],IC50 [2],inhibition (INH) [3],IC50 [4],IC50 [5],further results
O=c1cc(-c2ccccc2)oc2cc3c(c(O)c12)C=CCO3,> 25 µM,> 25 µM,Active,,,
O=c1cc(-c2ccc3c(c2)OCC=C3)oc2cccc(O)c12,> 25 µM,> 25 µM,Active,,,
O=c1cc(-c2ccc3c(c2)C=CCO3)oc2cccc(O)c12,> 25 µM,> 25 µM,Active,,,
C#CCOc1cc(O)c2c(=O)cc(-c3ccccc3)oc2c1,> 25 µM,> 25 µM,Active,0.089 µM,0.35 µM,
"O=c1cc(-c2cccc3c2OCC=C3)oc2ccccc12 [2'H,4H-[2,8'-BICHROMEN]-4-ONE]",6.29 µM,> 25 µM,Active,,,
O=c1cc(-c2ccccc2)oc2ccc3c(c12)OCC=C3,> 25 µM,> 25 µM,Active,1.13 µM,0.32 µM,selectivity ratio [6]: 3.5
O=c1cc(-c2ccccc2)oc2ccc3c(c12)C=CCO3,> 25 µM,> 25 µM,Active,0.76 µM,0.15 µM,selectivity ratio [6]: 5
"O=c1cc(-c2cccc3c2C=CCO3)oc2ccccc12 [2'H,4H-[2,5'-BICHROMEN]-4-ONE]",7.12 µM,> 25 µM,Active,,,
C#CCOc1ccc(-c2cc(=O)c3c(ccc4ccccc43)o2)cc1,,,,0.6 µM,0.041 µM,selectivity ratio [6]: 5
O=c1cc(-c2ccccc2)oc2c1ccc1ccccc12 [ALPHA-NAPHTHOFLAVONE],13 µM,> 25 µM,Active,,0.043 µM,
O=c1cc(-c2ccc3c(c2)C=CCO3)oc2ccccc12,6.62 µM,> 25 µM,Active,,,
C#CCOc1cccc(-c2cc(=O)c3c(O)cccc3o2)c1,4.08 µM,> 25 µM,Active,,,kinact at 5 min [7]: 0.00317 s⁻¹; Ki [8]: 0.13 µM; Ki [9]: 0.071 µM; kinact at 5 min [10]: 0.000367 s⁻¹
O=c1cc(-c2ccccc2)oc2ccc3ccccc3c12 [BETA-NAPHTHOFLAVONE],> 25 µM,> 25 µM,Active,0.47 µM,0.054 µM,selectivity ratio [6]: 5
O=c1cc(-c2cccc3c2C=CCO3)oc2cccc(O)c12,> 25 µM,> 25 µM,Active,,,
C#CCOc1ccc(-c2cc(=O)c3c(O)cccc3o2)cc1,> 25 µM,> 25 µM,Active,> 20 µM,,"inhibition (INH) [11]: Not Active; inhibition (INH) [12]: Not Active; selectivity ratio [13]: 100; selectivity ratio [14]: > 250; inhibition at 5 min, 0.1 µM [15]: 50%"
O=c1cc(-c2ccccc2)oc2c3c(ccc12)OCC=C3,> 25 µM,> 25 µM,Active,,0.27 µM,
O=c1cc(-c2ccccc2)oc2c3c(cc(O)c12)OCC=C3,> 25 µM,> 25 µM,Active,,0.11 µM,
O=c1cc(-c2ccccc2)oc2cc(O)cc(O)c12 [CHRYSIN],> 25 µM,> 25 µM,Active,,,
